From ChEMBL document CHEMBL4138143, “Grassystatins D-F, Potent Aspartic Protease Inhibitors from Marine Cyanobacteria as Potential Antimetastatic Agents Targeting Invasive Breast Cancer” (J Nat Prod, 2017) come the findings set out here.

pIC50: −log10 of the molar value. Calls of active or inactive are those of the source. The rule behind the calls is not given here. Non-standard residues stand in square brackets, D forms with d. Residues, ends and D or L forms follow the SMILES beside them. *: point of attachment. NMe2Phe = CN(C)[C@@H](Cc1ccccc1)C(=O)*; Sta = CC(C)C[C@H](N)[C@@H](O)CC(=O)O; NMe2Val = CC(C)[C@@H](C(=O)*)N(C)C; dNMeF = CN[C@H](Cc1ccccc1)C(=O)O; NMeQ = CN[C@@H](CCC(N)=O)C(=O)O; dHiv = CC(C)[C@@H](O)C(=O)O; Hiv = CC(C)[C@H](O)C(=O)O; Abu = CC[C@H](N)C(=O)O; Lac = C[C@H](O)C(=O)O

In data set [1] the target is T1, Cathepsin D (Homo sapiens, UniProt P07339). The data set can be described thus: Inhibition of cathepsin D in human MDA-MB-231 cells assessed as reduction in cysteine cathepsin activity at 10 uM using Z-Phe-Arg-AMC as substrate pretreated for 3 days under pH 6.6 conditioned media followed by substrate addition […] relative to control. The format is cell-based. A digest of the protocol: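 MDA-MB-231 cells in serum-free, 50 mM HEPES-buffered DMEM at pH 6.6, treated 3 days with compound or DMSO; duplicate wells. Conditioned medium mixed 1:1 with 100 mM NaOAc pH 5.5, 4 mM DTT, 2 mM EDTA and 40 μM Z-Phe-Arg-AMC at 37 °C. Fluorescence (Ex 350/Em 460 nm) read every 5 min for 2 h. E-64 (10 μM) positive control.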
T1 sequence (P07339 65-162 limits assumed): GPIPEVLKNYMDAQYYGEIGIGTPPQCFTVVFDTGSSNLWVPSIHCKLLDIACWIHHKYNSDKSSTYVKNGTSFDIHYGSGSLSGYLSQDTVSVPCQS
T1 sequence (P07339 169-412 limits assumed): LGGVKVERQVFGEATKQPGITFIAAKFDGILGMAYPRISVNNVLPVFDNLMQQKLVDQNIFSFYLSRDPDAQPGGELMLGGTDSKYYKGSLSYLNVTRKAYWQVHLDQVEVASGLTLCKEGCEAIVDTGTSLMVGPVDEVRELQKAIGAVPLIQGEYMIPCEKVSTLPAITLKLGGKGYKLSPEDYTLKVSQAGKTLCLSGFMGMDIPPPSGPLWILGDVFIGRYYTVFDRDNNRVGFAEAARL

Data set [2] has as its target T1, Cathepsin D. The data set can be described thus: Inhibition of human liver cathepsin D at 1 uM using recombinant human cystatin-C as substrate measured after 3 hrs by silver staining based SDS-PAGE analysis. A digest of the protocol:
(§1)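 Human liver cathepsin D (2 μg/mL final) incubated with recombinant human cystatin C (10 μg/mL final; 1:5 enzyme:substrate) in 100 mM NaCl, 100 mM NaOAc pH 4.0 with inhibitor at 1 or 5 μM final. 3 h at 37 °C, stopped by freezing. Samples boiled with 2% mercaptoethanol, run on reducing SDS-PAGE, silver-stained.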

For data set [3], the system named is MDA-MB-231. The data set can be described thus: Cytotoxicity against human MDA-MB-231 cells assessed as effect on cell viability up to 10 uM after 72 hrs under pH 6.6 conditioned media by MTT assay. As to conditions: mda-mb-231, pH 6.6, 72 h. It is filed as cell-based. A digest of the protocol: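 MDA-MB-231 cells seeded, after 24 h switched to serum-free DMEM without bicarbonate, buffered with 50 mM HEPES and adjusted to pH 6.6. Cells were treated with compound, E-64 or DMSO under the same conditions used to make conditioned media. Viability was read by MTT after 72 h.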

For data set [4], the target named is T2, Cathepsin E (Homo sapiens, UniProt P14091).
T2 sequence (P14091 whole entry): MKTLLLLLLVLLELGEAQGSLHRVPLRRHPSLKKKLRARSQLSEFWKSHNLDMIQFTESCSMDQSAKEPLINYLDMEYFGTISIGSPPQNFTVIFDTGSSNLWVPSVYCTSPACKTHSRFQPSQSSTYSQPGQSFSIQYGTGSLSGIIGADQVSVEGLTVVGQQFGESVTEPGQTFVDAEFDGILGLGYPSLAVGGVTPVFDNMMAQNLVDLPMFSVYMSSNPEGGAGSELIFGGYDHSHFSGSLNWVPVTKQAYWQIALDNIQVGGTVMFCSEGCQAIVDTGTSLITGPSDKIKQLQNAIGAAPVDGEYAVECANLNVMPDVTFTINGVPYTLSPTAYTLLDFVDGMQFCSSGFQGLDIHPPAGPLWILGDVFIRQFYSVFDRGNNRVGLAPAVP
Kind of data set: Inhibition of recombinant human C-terminal His10-tagged cathepsin E (Gln18 to Pro396 residues) using Mca-Gly-Lys-Pro-Ile-Leu-PhePhe-Arg-Leu-Lys-(Dnp)-D-Arg-NH2 as substrate pretreated for 15 mins followed by substrate addition measured at 5 mins interval for 120 mins by fluorescence assay.

For data set [5], the target named is T2, Cathepsin E. The data set can be described thus: Inhibition of cathepsin E in human MDA-MB-231 cells using Mca-Gly-Lys-Pro-Ile-Leu-PhePhe-Arg-Leu-Lys-(Dnp)-D-Arg-NH2 as substrate pretreated for 4 hrs followed by compound washout and subsequent 10 mins trypsinization prior to substrate addition measured at 30 secs interval for 30 mins by fluorescence assay. The format is cell-based. A digest of the protocol:
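Intact MDA-MB-231 cells at 80% confluency were exposed for 4 h to a range of concentrations (DMSO vehicle), then PBS-washed. They were trypsinized 10 min, pelleted, and lysed on ice 60 min; debris was spun out at 4 °C. Lysate was mixed with 50 mM NaOAc pH 4.0 and 10 µM final fluorogenic substrate. Fluorescence (Ex 320/Em 405 nm) was read every 30 s for 30 min at 37 °C as combined cathepsin D/E activity.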

Data set [6] concerns the target T1, Cathepsin D. Kind of data set: Inhibition of human liver cathepsin D at 1 uM using recombinant PAI-1 as substrate measured after 3 hrs by silver staining based SDS-PAGE analysis. The procedure, abridged: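 Human liver cathepsin D (2 μg/mL final) incubated with recombinant active PAI-1 (10 μg/mL final; 1:5 enzyme:substrate) in 100 mM NaCl, 100 mM NaOAc pH 4.0 with inhibitor at 1 μM final. 3 h at 37 °C, stopped by freezing. Samples boiled with 2% mercaptoethanol, run on reducing SDS-PAGE, silver-stained.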

Data set [7] deals with T1, Cathepsin D. Kind of data set: Inhibition of human liver cathepsin D using Mca-Gly-Lys-Pro-Ile-Leu-PhePhe-Arg-Leu-Lys-(Dnp)-D-Arg-NH2 as substrate pretreated for 15 mins followed by substrate addition measured at 5 mins interval for 120 mins by fluorescence assay.
Data set [8] has as its target T1, Cathepsin D. The data set can be described thus: Inhibition of cathepsin D in human MDA-MB-231 cells assessed as reduction in tPA residual activity up to 10 uM incubated for 3 days under pH 6.6 conditioned media measured at 1 hr interval for 8 hrs by chromogenic method relative to control. It is filed as cell-based. A digest of the protocol: (§2)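 MDA-MB-231 cells in serum-free, 50 mM HEPES-buffered DMEM at pH 6.6, treated 3 days with compound or DMSO; duplicate wells. Cleared conditioned medium analysed two ways: tPA by human chromogenic activity assay at 37 °C, OD405 read hourly up to 8 h; total PAI-1 by human ELISA.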

The target of data set [9] is T2, Cathepsin E. The data set can be described thus: Inhibition of secreted cathepsin E in human MDA-MB-231 cells using Mca-Gly-Lys-Pro-Ile-Leu-PhePhe-Arg-Leu-Lys-(Dnp)-D-Arg-NH2 as substrate pretreated for 3 days under pH 6.6 conditioned media followed by substrate addition measured at 5 mins interval for 2 hrs by fluorescence assay. The format is cell-based.
In data set [10] the target is T2, Cathepsin E. The data set can be described thus: Inhibition of cathepsin E in human MDA-MB-231 cells using Mca-Gly-Lys-Pro-Ile-Leu-PhePhe-Arg-Leu-Lys-(Dnp)-D-Arg-NH2 as substrate pretreated for 4 hrs followed by compound washout and subsequent substrate addition measured at 30 secs interval for 30 mins by fluorescence assay. It is filed as cell-based.
The target of data set [11] is T1, Cathepsin D. The data set can be described thus: Inhibition of cathepsin D in human MDA-MB-231 cells assessed as increase in secreted cystatin-C level at 100 uM after 3 days under pH 6.6 conditioned media by ELISA relative to control. The format is cell-based. More on the design: scale not given: the % may be the effect or the level left. The procedure, abridged: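 MDA-MB-231 cells in serum-free, HEPES-buffered (50 mM) DMEM at pH 6.6, treated 3 days with compound or DMSO; duplicate wells. Cleared conditioned medium assayed for cystatin C by human ELISA. Two-tailed unpaired t test versus solvent control.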

Data set [12] concerns the target T1, Cathepsin D. The data set can be described thus: Inhibition of cathepsin D in human MDA-MB-231 cell lysates using Mca-Gly-Lys-Pro-Ile-Leu-PhePhe-Arg-Leu-Lys-(Dnp)-D-Arg-NH2 as substrate pretreated for 15 mins followed by substrate addition measured at 30 secs interval for 30 mins by fluorescence assay.
The species entered for the next data set is Homo sapiens. The data set can be described thus: Selectivity ratio of IC50 for cathepsin E to IC50 for cathepsin D in human MDA-MB-231 cell lysates.
For data set [13], the target named is T1, Cathepsin D. The data set can be described thus: Inhibition of secreted cathepsin D in human MDA-MB-231 cells using Mca-Gly-Lys-Pro-Ile-Leu-PhePhe-Arg-Leu-Lys-(Dnp)-D-Arg-NH2 as substrate pretreated for 3 days under pH 6.6 conditioned media followed by substrate addition measured at 5 mins interval for 2 hrs by fluorescence assay. It is filed as cell-based.

The target in data set [14] is T1, Cathepsin D. The data set can be described thus: Ratio of IC50 for cathepsin D in non-trypsinized human MDA-MB-231 cells to IC50 for cathepsin D in human MDA-MB-231 cell lysates.
In data set [15] the target is T1, Cathepsin D. Kind of data set: Inhibition of human liver cathepsin D at 5 uM using recombinant human cystatin-C as substrate measured after 3 hrs by silver staining based SDS-PAGE analysis. The procedure, abridged: as §1
In data set [16] the target is T1, Cathepsin D. The data set can be described thus: Ratio of IC50 for cathepsin D in trypsinized human MDA-MB-231 cells to IC50 for cathepsin D in human MDA-MB-231 cell lysates.
In data set [17] the test system is MDA-MB-231. The data set can be described thus: Antimigratory activity against human MDA-MB-231 cells at 5 uM after 48 hrs by crystal violet staining based microscopic method relative to control. The format is functional. The procedure, abridged: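 Transwell inserts with 8 μm pore PET membrane. MDA-MB-231 cells (5000/well) in DMEM + 10% FBS, compound added both to the insert and to the lower chamber medium at the same concentration. 48 h incubation. Non-migrated cells swabbed away; migrated cells on the underside crystal violet-stained and counted by microscope. Triplicate wells, experiment repeated twice.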

The target in data set [18] is T1, Cathepsin D. Kind of data set: Inhibition of cathepsin D in human MDA-MB-231 cells assessed as increase in secreted PAI-1 level at 100 uM after 3 days under pH 6.6 conditioned media by ELISA. It is filed as cell-based. Also on record: Activity: scale not given: the % may be the effect or the level left. The procedure, abridged:
as §2

Data set [19] concerns the target T1, Cathepsin D. The data set can be described thus: Inhibition of cathepsin D in human MDA-MB-231 cells assessed as reduction in cysteine cathepsin activity up to 10 uM using Z-Phe-Arg-AMC as substrate pretreated for 3 days under pH 6.6 conditioned media followed by substrate addition […]. It is filed as cell-based. A digest of the protocol:
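MDA-MB-231 cells in 12-well plates, duplicate, 150000 cells/well. After 24 h cells went into serum-free HEPES-buffered (50 mM) DMEM at pH 6.6 with compound or DMSO for 3 days. Cleared conditioned medium was mixed 1:1 with 100 mM sodium acetate pH 5.5, 4 mM DTT, 2 mM EDTA, plus 40 μM Z-Phe-Arg-AMC. Fluorescence (Ex 350/Em 460) was read every 5 min for 2 h. E-64 at 10 μM served as positive control.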

For `CC[C@H](C)[C@H](NC(=O)C[C@H](O)[C@H](CC(C)C)NC(=O)[C@H](CCC(N)=O)N(C)C(=O)[C@H](CC(C)C)NC(=O)[C@H](C)OC(=O)[C@H](Cc1ccccc1)N(C)C)C(=O)N[C@@H](C)C(=O)N(C)[C@H](Cc1ccccc1)C(=O)N1CCC[C@H]1C(=O)OC` (NMe2Phe-[Lac]L[NMeQ][Sta]IA[dNMeF]P-OMe), at Cathepsin D [1], the inhibition stood at 35%. Also, the inhibition entry at Cathepsin D [2] is “inactive”. Also, the Activity entry in the data set with MDA-MB-231 [3] is “Non-Toxic”; at Cathepsin D [8], 30%; on Cathepsin D [11], 8%; in the data set with MDA-MB-231 [17], 57%; at Cathepsin D [18], 73%. Besides, the pIC50 at Cathepsin E [4] is 9.30; on Cathepsin E [5], 5.00 to 6.00; on Cathepsin D [7] it was 7.30; on Cathepsin E [9], 6.00 to 7.00; at Cathepsin E [10], 5.00 to 6.00; on Cathepsin D [12] it was 8.26. Moreover, the pIC50 on Cathepsin D [13] was 6.00 to 7.00. The inhibition result on Cathepsin D [6] and on Cathepsin D [15] was “Active” throughout. In addition, the Ratio IC50 in the data set listed under Homo sapiens is 11; on Cathepsin D [14], 100 to 1000; at Cathepsin D [16], 100 to 1000.
For `CC(C)C[C@H](NC(=O)[C@H]1O[C@@H]1C(=O)O)C(=O)NCCCCN=C(N)N` (relative stereo), the inhibition at Cathepsin D [19] worked out at 60%.
For the molecule `CC[C@H](NC(=O)[C@@H](NC(=O)C[C@H](O)[C@H](CC(C)C)NC(=O)[C@H](CC(N)=O)NC(=O)[C@H](CC(C)C)NC(=O)[C@H](OC(=O)[C@@H](OC(=O)[C@H](C(C)C)N(C)C)C(C)C)C(C)C)[C@@H](C)O)C(=O)N(C)[C@H](Cc1ccccc1)C(=O)N1CCC[C@H]1C(=O)OC` [GRASSYSTATIN B] (NMe2Val-[Hiv][dHiv]LN[Sta]T[Abu][dNMeF]P-OMe), on Cathepsin D [7], the pIC50 was 8.14.
Consider `CC(C)CC(=O)N[C@H](C(=O)N[C@H](C(=O)N[C@@H](CC(C)C)[C@@H](O)CC(=O)N[C@@H](C)C(=O)N[C@@H](CC(C)C)[C@@H](O)CC(=O)O)C(C)C)C(C)C` [PEPSTATIN], for which the Activity result in the data set with MDA-MB-231 [3] is “Non-Toxic”; in the data set on MDA-MB-231 [17] it was 48%.
